# An excerpt weighted towards active compounds, which were near 3.5% of everything screened.
# MrgX1 antag: blocks BAM8-22 activation of human MrgX1 receptor. MRGX1-HEK293 calcium flux, Fluo-4, BAM8-22 antagonism; hits give low values. B-score at 10 µM. AID 588676. hit rate 1.3% among 310,000;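 active means calcium-response B-score plate-corrected more than 3 library SD below zero, starting fluorescence within 5 deviations, no agonist response on first addition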;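 further: peak minus trough fluorescence over baseline after final BAM8-22 challenge near maximal dose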
# Target sequence (Q96LB2 whole entry, looked up): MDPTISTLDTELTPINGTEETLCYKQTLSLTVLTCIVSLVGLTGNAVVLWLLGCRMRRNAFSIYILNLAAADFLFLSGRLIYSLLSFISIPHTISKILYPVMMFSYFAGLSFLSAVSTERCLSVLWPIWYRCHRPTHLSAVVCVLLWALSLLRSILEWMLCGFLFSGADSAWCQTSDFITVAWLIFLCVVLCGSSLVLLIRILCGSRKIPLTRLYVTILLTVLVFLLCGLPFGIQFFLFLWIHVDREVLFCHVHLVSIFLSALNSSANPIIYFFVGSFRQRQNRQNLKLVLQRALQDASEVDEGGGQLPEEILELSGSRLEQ
# RGS4 inh: inhibitors of human RGS4. P49798. HEK293 M3R/RGS4 inducible, Fluo-4 calcium flux; hits give high values; triggered by carbachol at its EC20. B-score at 10 µM. hit rate 0.45% among 310,000. AID 463165;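 active means B-score, a plate-corrected calcium signal, over three deviations above library mean, with baseline fluorescence within five deviations of library mean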;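 further: RGS4 expression induced by doxycycline in cells with stable M3 receptor; B-score is computed from the integrated fluorescence ratio over baseline after carbachol; higher B-score means a larger calcium signal and so more RGS4 inhibition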
# Target sequence (P49798 whole entry, looked up): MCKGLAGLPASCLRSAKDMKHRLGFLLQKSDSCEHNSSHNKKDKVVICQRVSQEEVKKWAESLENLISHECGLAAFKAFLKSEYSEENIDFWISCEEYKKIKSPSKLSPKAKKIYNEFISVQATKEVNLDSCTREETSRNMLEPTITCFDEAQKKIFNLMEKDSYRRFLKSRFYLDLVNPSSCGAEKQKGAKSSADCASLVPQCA
# RGS4 pot: potentiators or activators of RGS4 | AID 463111 | B-score at 10 µM | HEK293 M3R/inducible RGS4, carbachol calcium flux Fluo4; hits give low values | hit rate 0.92% among 310,000;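 active means B-score of the integrated calcium signal more than 4 SD below the library mean, with starting fluorescence not abnormally high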;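 further: negative B-score means reduced calcium response which marks RGS4 activation or potentiation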
#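 test system = M3R-expressing HEK293 line, RGS4 induced by doxycycline | probe or stimulus = carbachol at ECmax as muscarinic agonist stimulus | timing = dye loading 30 min 37 °C, buffer rest 30 min RT | signal = calcium dye Fluo4 fluorescence | evaluation = B score from integrated fluorescence ratio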
# MrgX1 allo act: human MrgX1 positive allosteric modulation, primary screen; Q96LB2; MrgX1-HEK293, Fluo-4 calcium flux, FDSS; hits give high values; B-score at 10 µM; hit rate 0.63% among 310,000; AID 588675;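 active means plate-corrected calcium response at least 3 library SD above typical, normal starting fluorescence, not activating the receptor alone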;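 further: compound read alongside a low EC10 to EC30 dose of BAM8-22 agonist; peak minus trough fluorescence over baseline measured at the second addition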
# MrgX1 ag: activates human MrgX1 receptor signaling; MrgX1-HEK293 cells, Fluo-4 calcium fluorescence, agonist mode; hits give high values; B-score at 10 µM; hit rate 0.44% among 310,000; Q96LB2;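 active means calcium response B-score plate-corrected fluorescence ratio at least 3 library SD, with starting fluorescence B-score inside 5 SD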
#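 Test system: Stable human MrgX1 HEK293 cell line | Schedule: Overnight plating before 1 h dye loading | Read-out basis: Baseline-normalised fluorescence change ratio, B-scored | Detection: Kinetic calcium dye fluorescence, Fluo-4 NW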
# MrgX1 antag conf: reconfirmed antagonist of human MrgX1 receptor signaling | shares compounds with MrgX1 antag | MrgX1-HEK293, BAM8-22 calcium flux, Fluo-4; hits give low values | remaining BAM8-22 calcium response % of control (hits give low values), % at 10 µM | hit rate 19% among 2,300;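 active means remaining agonist calcium response no higher than 100% minus 3 SD of agonist-only control wells, with starting fluorescence near control levels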;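 further: agonist BAM8-22 given at a near maximal EC90 to ECmax level; peak minus minimum fluorescence divided by baseline after agonist addition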
# HEK293 Ca flux: counter-screen for MrgX1 antagonists: effect in parental HEK293 cells | shares compounds with MrgX1 antag | fluorescence ratio F(max-min)/F0 at 10 µM | hit rate 2% among 4,000 | Fluo-4 calcium fluorescence, FDSS;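 active means duplicate-averaged calcium fluorescence ratio at least three times the standard deviation of buffer wells, a nonspecific response in parental cells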
# HEK293 Ca counter: activity in parental HEK293 cells without MrgX1; shares compounds with MrgX1 antag; parental HEK293 calcium flux, Fluo-4 fluorescence ratio; hits give high values; fluorescence ratio F(max-min)/F0 at 10 µM; hit rate 0.4% among 4,000; AID 624114;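 active means calcium fluorescence ratio, averaged over duplicates, at least 3 SD of the buffer-well ratio, meaning a nonspecific response in receptor-free cells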;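 further: untransfected parental HEK293 lacking MrgX1 used as counterscreen for MrgX1 allosteric activators; fluorescence change taken during the second addition on a kinetic imager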
# HEK293 Ca cntr2: counter-screen for MrgX1 activators: effect in parental HEK293 cells | fluorescence ratio F(max-min)/F0 at 10 µM | shares compounds with MrgX1 antag | hit rate 8.7% among 4,000 | Fluo-4 calcium fluorescence (FDSS); hits give high values;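 active means calcium fluorescence ratio at least three times the spread of buffer wells, meaning a non-specific response in parental cells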
# An asterisk follows results filed as active; i = inactive; . = not tested or not shown.
SMILES,MrgX1 antag,RGS4 inh,RGS4 pot,MrgX1 allo act,MrgX1 ag,MrgX1 antag conf,HEK293 Ca flux,HEK293 Ca counter,HEK293 Ca cntr2
COc1ccccc1NC(=O)NCCN1C(=O)C2C3C=CC(C3)C2C1=O (stereo not given),-7.56*,i,i,i,i,i,i,i,i
CCOC(=O)C[C@H]1c2ccc(C(F)(F)F)cc2S(=O)(=O)N1c1cccc(OC)c1,i,i,i,i,i,.,.,.,.
CCOC(=O)N1CCN(C(=O)C2COc3ccccc3O2)CC1 (stereo not given),-7.82*,i,i,i,i,i,i,i,i
CCn1c(-c2csc(-c3ccc(Cl)cc3)n2)n[nH]c1=S,-5.97*,i,i,i,i,i,i,i,i
O=C(Nc1ccncc1)c1ccc2ncsc2c1,i,i,i,i,i,.,.,.,.
CSc1cccc(NC(=O)C2CCCN(S(=O)(=O)c3ccc(F)cc3)C2)c1 (stereo not given),-6.49*,i,i,i,i,67.1%*,i,i,i
Oc1ccccc1Cc1c(O)ccc2ccccc12,i,i,i,i,i,.,.,.,.
COC(=O)c1cc(=O)n(CCc2ccccc2)c(=Nc2ccc(F)cc2)s1,i,i,i,i,i,.,.,.,.
COc1ccc(N=Cc2oc3ccc4ccccc4c3c2O)cc1,-5.08*,i,i,i,i,51.2%*,i,i,i
Cc1ccc2cc3cc(C(=O)NCCCN4CCCC4=O)oc3nc2c1,i,i,i,i,i,.,.,.,.
COc1ccc(NC(=S)N(CCCN2CCCC2)Cc2ccco2)cc1,i,i,i,i,i,.,.,.,.
O=C(NCc1ccc(Cl)cc1)C(=O)NCC(c1cccnc1)N1CCN(c2ccc(F)cc2)CC1 (stereo not given),-4.68*,i,i,i,i,76.9%*,i,i,i
O=C(Nc1c(C(=O)N2CCOCC2)cnn1-c1ccccc1)c1ccc(F)cc1,i,i,i,i,i,.,.,.,.
CC(=O)c1cccc(NC(=O)C2CC(=O)N(CCc3ccccc3)C2)c1 (stereo not given),-5.19*,i,i,i,i,i,i,i,i
COc1ccccc1C(=O)NC(=S)NNC(=O)c1sc2ccccc2c1Cl,-12.3*,i,-9.07*,i,i,i,i,i,i
COc1ccc(C)cc1N(C(=O)c1snc(C(N)=O)c1N)C(C(=O)NC1CCCC1)c1ccc(F)cc1 (stereo not given),i,i,i,i,i,.,.,.,.
COCCN(C(=O)COC(=O)/C=C/c1cccs1)c1c(N)n(Cc2ccccc2)c(=O)[nH]c1=O,-11.6*,i,i,i,i,69.0%*,i,i,i
O=C1CC(C(=O)O)C2(CCCC2)O1 (stereo not given),-5.19*,i,i,i,i,i,i,i,i
CC1CCCCC1NC(=S)NC(=O)c1sc2ccccc2c1Cl (stereo not given),i,i,i,i,i,.,.,.,.
C=CCNC(=S)NNC(=O)c1ccccc1,i,i,i,i,i,.,.,.,.
CSc1ncccc1C(=O)Nc1nnc(C2CC2)s1,-4.63*,i,i,i,i,i,i,i,i
O=C(CCNC(=O)c1ccc(Br)cc1)NCc1ccccn1,i,i,i,i,i,.,.,.,.
